Test [1] is described as follows: inhibitors of TNFa-induced NFkB p65 translocation, primary screen, imaging, HUVEC, MLSMR starter and 10KST1 sets (AID 438;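 active = inhibition above 20% together with a positive visual image hit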;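 also: compound added about 3h40 before a 20 min TNFalpha stimulation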;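 as to inhibition: signal is the nuclear over cytoplasmic p65 intensity ratio per well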). Conditions: HUVEC TNFa-induced p65 nuclear translocation; cell count: measured here: nuclei count (cytotoxicity indicator), at 2.08 µM; inhibition: at 2 µM, stronger effect = higher value, 0% TNFa-plus-vehicle, 100% no-TNFa wells.
Test [2] in a line: inhibitors of mutant huntingtin aggregation, primary screen, imaging, exon1htt(103Q)mCFP cells, high-content imaging (AID 483;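 active = visual image review flags a hit and inhibition of aggregation exceeds 20%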;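 also: compound exposure lasted 3 days before fixation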;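 as to nuclei count: percent of the per-plate median nuclei count of sample wells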). Conditions: exon1htt(103Q)mCFP cell line, aggregate imaging, at 2 µM; inhibition of aggregation: stronger effect = higher value; nuclei count: measured here: cell count, toxicity.
The nature of test [3]: inhibitors of E-selectin induction by TNFa, primary screen, imaging, HUVEC, immunofluorescence, MLSMR starter and 10KST1 sets (AID 487;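 active = visually confirmed hit in the image check and inhibition above 20%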;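 as to inhibition: signal is fraction of cell area covered by stained E-selectin grains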;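 as to nuclei count: 100% = median nuclei count of all wells on the same plate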). Conditions: HUVEC TNFalpha-induced E-selectin immunofluorescence imaging, at 2 µM; inhibition: stronger effect = higher value; nuclei count: measured here: cell number, toxicity.
For test [4], the target named is Voltage-gated potassium channel subunit beta-2 (Rattus norvegicus) (UniProt P62483). As to the kind of experiment: KvBeta enzyme negative modulators, primary screen, biochemical, NADPH fluorescence (AID 622).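 Also: slope of raw intensity against log time taken from 70 to 1610 s.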 Conditions: recombinant KvBeta, 4-cyanobenzaldehyde reduction, at 10 µM, stronger effect = higher value.
Chain of Voltage-gated potassium channel subunit beta-2 (Rattus norvegicus) (P62483 whole entry, looked up): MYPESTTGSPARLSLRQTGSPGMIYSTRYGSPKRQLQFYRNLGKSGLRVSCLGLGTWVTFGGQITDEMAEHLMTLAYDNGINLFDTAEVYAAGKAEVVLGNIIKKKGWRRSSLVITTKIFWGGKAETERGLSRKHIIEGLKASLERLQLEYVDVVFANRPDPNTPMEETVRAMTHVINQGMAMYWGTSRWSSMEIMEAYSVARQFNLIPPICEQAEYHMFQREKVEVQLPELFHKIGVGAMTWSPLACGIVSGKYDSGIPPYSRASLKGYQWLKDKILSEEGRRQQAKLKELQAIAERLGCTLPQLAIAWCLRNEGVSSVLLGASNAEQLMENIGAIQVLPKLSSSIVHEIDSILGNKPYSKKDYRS
The target is the same in test [5]. As to the kind of experiment: KvBeta positive modulators, primary screen, biochemical, NADPH fluorescence (AID 623;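 active = NADPH fluorescence slope more negative than the mean of all samples by about 3 SD, 99.7% confidence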;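 also: fluorescence intensity change per second fitted from 20 to 320 s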). Conditions: Recombinant KvBeta, NADPH fluorescence decrease slope, 10 min; at 10 µM; stronger effect = lower value.
For test [6], the target named is Muscarinic acetylcholine receptor M4 (Homo sapiens) (UniProt P08173). As to the kind of experiment: compounds altering M4/GIRK thallium flux, either direction, primary screen, M4 allosteric agonist project, cell-based, HEK293 M4/GIRK, BTC-AM (AID 625;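 active = fluorescence slope after compound addition differing from the mean of all tested samples at 99.7% confidence, mostly higher but some lower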;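 also: thallium influx through GIRK channels coupled to M4 in HEK293 cells with BTC-AM dye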). Conditions: at 10 µM, actives lie on both sides. In a few lines: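 Material: M4/GIRK1/GIRK2 stable HEK293 cell line. Medium: pH 7.3 thallium assay buffer. Dosing: single compound concentration, 10 µM final. Schedule: 1 h dye loading, 2 min kinetic read. Measured by: kinetic fluorescence with BTC-AM dye. Read-out: post-addition slope, 15–24 s, of baseline-normalized fluorescence. Benchmarks: carbachol and DMSO controls.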
Chain of Muscarinic acetylcholine receptor M4 (Homo sapiens) (P08173 whole entry, looked up): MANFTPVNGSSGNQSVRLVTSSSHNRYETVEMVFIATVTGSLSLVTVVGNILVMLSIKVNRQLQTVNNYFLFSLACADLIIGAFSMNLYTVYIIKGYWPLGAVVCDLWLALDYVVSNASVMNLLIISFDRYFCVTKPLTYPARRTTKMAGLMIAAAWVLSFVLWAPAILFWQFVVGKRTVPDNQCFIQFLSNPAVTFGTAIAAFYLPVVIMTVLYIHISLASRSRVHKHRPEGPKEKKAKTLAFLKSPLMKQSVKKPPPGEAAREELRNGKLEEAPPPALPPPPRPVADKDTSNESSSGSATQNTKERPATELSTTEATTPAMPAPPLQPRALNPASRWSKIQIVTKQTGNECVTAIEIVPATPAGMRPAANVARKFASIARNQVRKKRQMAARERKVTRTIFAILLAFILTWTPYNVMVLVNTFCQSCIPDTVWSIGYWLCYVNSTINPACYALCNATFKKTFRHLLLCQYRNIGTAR

A short description of test [7]: inhibitors of Sendai virus-induced IRF3 signaling, primary screen, TLR/RLR signaling modifier project, cell-based, Sendai virus stimulus, luciferase, 10K MLSCN set (AID 602276;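 active = inhibition at or above 50% at 10 µM; inactive = inhibition below 50%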;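 also: firefly luciferase from ISG56 promoter only with Renilla not read in this screen; 0% = Sendai virus plus DMSO and 100% = medium plus DMSO without virus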). Conditions: HEK293 RL24 IRF3 luciferase reporter, at 10 µM, stronger effect = higher value.
The nature of test [8]: inhibitors of poly I:C-induced TLR3 signaling, primary screen, cell-based, poly I:C stimulus, luciferase, 10K MLSCN set (AID 602277;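 active = inhibition of the reporter signal at or above 50%; inactive = inhibition below 50%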). Conditions: HEK293-TLR3 RL24 IRF3 luciferase reporter, at 10 µM, stronger effect = higher value.
The target in test [9] is Alpha-2C adrenergic receptor (Homo sapiens) (UniProt P18825). The experiment in a line: modulators of alpha2C/GIRK thallium flux, primary screen, cell-based, HEK293 alpha2C/GIRK1/2 (AID 624;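 active = fluorescence slope after compound addition differing from the mean of all screened samples at 99.7% confidence, in either direction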;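 also: slope of fluorescence ratio to pre-addition baseline per second over 15 to 24 s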). Conditions: thallium flux BTC fluorescence, at 10 µM, actives lie on both sides.
Chain of Alpha-2C adrenergic receptor (Homo sapiens) (P18825 whole entry, looked up): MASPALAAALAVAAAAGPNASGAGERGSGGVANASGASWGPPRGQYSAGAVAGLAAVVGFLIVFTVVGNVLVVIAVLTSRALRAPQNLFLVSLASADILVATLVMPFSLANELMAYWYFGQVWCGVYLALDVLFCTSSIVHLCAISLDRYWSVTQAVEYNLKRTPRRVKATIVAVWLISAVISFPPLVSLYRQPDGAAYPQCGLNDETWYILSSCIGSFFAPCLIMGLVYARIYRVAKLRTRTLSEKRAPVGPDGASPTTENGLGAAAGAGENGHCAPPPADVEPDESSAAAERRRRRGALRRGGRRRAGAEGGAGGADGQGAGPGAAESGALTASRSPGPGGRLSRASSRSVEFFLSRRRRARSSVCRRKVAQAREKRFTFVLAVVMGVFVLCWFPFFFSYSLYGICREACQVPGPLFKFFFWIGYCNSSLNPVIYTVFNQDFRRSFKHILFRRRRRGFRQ
The nature of test [10]: inhibitors of larval lipid processing in zebrafish, primary screen, whole organism, PED6 fluorescence, gall bladder and intestine (AID 686;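 active = a full or partial loss of lipid-probe fluorescence in the fish gall bladder, intestine or both, judged by eye; inactive = no fluorescence loss, or compound toxic to the fish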;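 also: larvae 5 to 7 days old with five fish per well; signal comes from phospholipase A2 cleavage of quenched PED6 carried via bile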). Conditions: Zebrafish larvae PED6 lipid processing, fluorescence scoring; screened at 20 µM (by protocol). In a few lines: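 System: live zebrafish larvae aged 5-7 days, whole organism; measure: graded gall bladder and intestinal fluorescence inhibition per well; incubation: overnight exposure; reagent: ingested quenched lipid PED6 at 100 nM; signal: By-eye fluorescence microscopy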

The source made the active and inactive calls.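 The calls were made as follows, unless noted: active = fluorescence slope higher than the sample average by over 3 SD (cut at about -0.22 in these data, passing the limit was not always enough); inactive = the rest.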

By inhibition is commonly meant the drop in the measured response relative to a control, in per cent. With `Cc1nc(-c2ccc(NC(=O)c3cccs3)cc2)cs1`, the cell count in test [1] is 369. Also, the inhibition was -3.7% (inactive) in test [1], -0.4% (inactive) in test [3], -23.5% (inactive) in test [7] and -96.4% (inactive) in [8]. In test [2], the inhibition of aggregation is 20.1% (inactive). In addition, the nuclei count in test [2] is 105%; in test [3], 109%. Besides, the fluorescence slope in [4] is -0.427 (inactive); in test [6] it was 0.005 (inactive). The NADPH fluorescence slope in test [5] is -4.1e-05 (inactive).

For the compound `CCOC(=O)c1ccc(NC2OC(=O)c3ccccc32)cc1` (stereo not drawn), the cell count in test [1] is 605. Also, the inhibition was -54.1% (inactive) in test [1], -85.2% (inactive) in [3], 11.8% (inactive) in [7] and -21.4% (inactive) in [8]. In addition, the inhibition of aggregation in test [2] is 6.4% (inactive). For the same compound, the nuclei count was found to be 106% in [2] and 118% in [3]. Moreover, the fluorescence slope was -0.216 (inactive) in test [4] and 0.00703 (inactive) in test [6]. In [5], the NADPH fluorescence slope is -2.5e-05 (inactive).

As for `CCCCN(CCCC)CCCNC(=O)CC1Oc2ccc(C)cc2NC1=O` (stereo not drawn), the cell count in test [1] worked out at 618. Also, the inhibition is -18.4% (inactive) in test [1], -6.4% (inactive) in [3], 17.2% (inactive) in [7] and 23.7% (inactive) in [8]. The inhibition of aggregation in test [2] is 4.4% (inactive). The nuclei count in test [2] was 110%; in [3] it was 92.1%. Besides, the fluorescence slope in test [4] was -0.242 (inactive); in [6] it was 0.00528 (inactive). In test [5], the NADPH fluorescence slope was -7e-06 (inactive).

In the case of `O=S(=O)(c1ccc2c(c1)nc1n2CCC1)N1CCOCC1`, the cell count in test [1] stood at 519. Besides, the inhibition was -1.9% (inactive) in test [1], -18.9% (inactive) in [3], -4.44% (inactive) in [7] and 13.8% (inactive) in test [8]. The inhibition of aggregation in test [2] was -0.2% (inactive). The figures for the nuclei count in test [2] and in test [3] were 96.3% and 107%, respectively. In addition, the fluorescence slope in test [4] is -0.423 (inactive); in test [6], 0.00774 (inactive). In test [5], the NADPH fluorescence slope is 2.5e-05 (inactive).

Regarding `Cc1cnc(C(=O)Nc2ccc(N3CCOCC3)cc2)cn1`, in test [1], the cell count stood at 392. Further, the inhibition was 3% (inactive) in test [1], 4.5% (inactive) in test [3], -19.8% (inactive) in test [7] and -62% (inactive) in test [8]. The inhibition of aggregation in test [2] is -7.7% (inactive). Besides, the nuclei count worked out at 117% in test [2] and 101% in test [3]. Besides, the fluorescence slope in [4] is -0.524 (inactive); in test [6] it was 0.00612 (inactive). Also, the NADPH fluorescence slope in test [5] is -2.8e-05 (inactive).

Turning to `COc1cccc(C(=O)Nc2ccc(NC(=O)C(C)(C)C)cn2)c1`, the cell count in test [1] is 444. Moreover, the inhibition in [1] is 9.8% (inactive); in [7], 36% (inactive); in [8], 21.1% (inactive). Moreover, the inhibition of aggregation in [2] was -12.7% (inactive). Besides, the figures for the nuclei count in test [2] and in [3] were 120% and 135%, respectively. For the same compound, the fluorescence slope in test [4] is -0.571 (inactive); in [6] it was 0.00623 (inactive). In test [5], the NADPH fluorescence slope was -9.6e-06 (inactive).

With `Cc1cc2cc(CNC(=O)c3ccc4c(c3)OCO4)ccc2[nH]1`, the cell count in test [1] came to 442. Further, the inhibition in [1] was 2.9% (inactive); in test [7], -10.5% (inactive); in [8], -25.2% (inactive). Also, the inhibition of aggregation in [2] was 0.1% (inactive). Besides, the nuclei count in [2] is 106%; in test [3], 150%. Further, the fluorescence slope in test [4] is -0.503 (inactive). Further, the NADPH fluorescence slope in [5] is -1.1e-05 (inactive). The slope in [9] was 0.00502 (inactive).

As for `CCOC(=O)C1=C(Cn2cnc3ccccc32)NC(=O)NC1c1cc(C)ccc1C` (stereo not drawn), the cell count in test [1] is 562. Moreover, the inhibition was -10.3% (inactive) in [1], 0.3% (inactive) in [3], 27.2% (inactive) in test [7] and 19% (inactive) in [8]. The inhibition of aggregation in [2] is -15.4% (inactive). Also, the nuclei count in [2] amounted to 106%; in test [3], 104%. Also, the fluorescence slope in test [4] is -0.461 (inactive); in test [6], 0.00427 (inactive). The NADPH fluorescence slope in [5] was -1.9e-05 (inactive).

`N#Cc1c(NC(=O)CSc2nnnn2C2CCCC2)sc2c1CCCC2`: in test [1], the cell count was determined as 527. In addition, the inhibition in test [1] is -1.8% (inactive); in test [3] it was 36.6% (inactive); in test [7] it was 11% (inactive); in test [8] it was 26.3% (inactive). For the same compound, in test [2], the inhibition of aggregation was -3.6% (inactive). For the same compound, the results for the nuclei count in [2] and in [3] were 114% and 109%, respectively. Besides, the fluorescence slope in test [4] was -0.392 (inactive); in test [6] it was 0.00642 (inactive). For the same compound, the NADPH fluorescence slope in test [5] is 2.8e-05 (inactive).

As for `O=C(CN1C(=O)CCSc2ccccc21)Nc1ccc(F)cc1`, the cell count in test [1] is 312. In addition, the inhibition is 0.7% (inactive) in test [1], -8.3% (inactive) in test [3], -6.29% (inactive) in [7] and 2.08% (inactive) in test [8]. The inhibition of aggregation in test [2] is -6% (inactive). Further, the nuclei count was found to be 100% in [2] and 110% in test [3]. Moreover, the fluorescence slope in test [4] was -0.473 (inactive); in test [6] it was 0.00664 (inactive). For the same compound, in [5], the NADPH fluorescence slope was 4.1e-05 (inactive).

Regarding `CCC(Sc1ccc2nnc(-c3ccc(F)cc3)n2n1)C(=O)OC` (stereo not drawn), the cell count in test [1] is 562. The inhibition in test [1] was -16.6% (inactive); in test [3] it was -73.4% (inactive); in [7], 17.3% (inactive); in test [8], 19.1% (inactive). Besides, the inhibition of aggregation in [2] was 25.1% (inactive). The nuclei count in test [2] and in test [3] was 117% each time. For the same compound, the fluorescence slope in test [4] is -0.185 (inactive); in test [6], 0.00751 (inactive). The NADPH fluorescence slope in test [5] is -7e-06 (inactive).

`Cc1c(C(=O)NCc2ccccn2)oc2ccccc12`: the cell count in test [1] is 328. Also, the inhibition was -4.1% (inactive) in test [1], 44.5% (inactive) in test [3], -29.5% (inactive) in [7] and -79.6% (inactive) in test [8]. Moreover, the inhibition of aggregation in test [2] was -3.8% (inactive). Moreover, the nuclei count in test [2] came out at 86%; in test [3] it was 49.4%. Further, the fluorescence slope is -0.514 (inactive) in test [4] and 0.00478 (inactive) in test [6]. Further, the NADPH fluorescence slope in test [5] was 8.6e-06 (inactive).

As for `Cc1ccc(Cn2nnc3c(=O)[nH]c(C4CCN(S(=O)(=O)c5ccc(F)cc5)CC4)nc32)cc1`, the cell count in test [1] worked out at 436. Besides, the inhibition in test [1] is 9.4% (inactive); in test [7], 0.788% (inactive); in [8], -11.3% (inactive). The inhibition of aggregation in [2] is 11.5% (inactive). Moreover, the nuclei count in test [2] is 107%; in test [3], 153%. Moreover, the figures for the fluorescence slope in [4] and in test [6] were -0.584 (inactive) and 0.00687 (inactive), respectively. Also, in test [5], the NADPH fluorescence slope was 1.2e-05 (inactive).

As to `CC(C)CN(CC(C)C)c1nc(N)c(C#N)c(CC#N)c1C#N`, in test [1], the cell count came to 326 and the inhibition was -7% (inactive). Also, in test [2], the inhibition of aggregation was 9% (inactive) and the nuclei count was found to be 102%. Besides, in test [3], the inhibition was -60.7% (inactive) and the nuclei count turned out to be 120%. For the same compound, the fluorescence slope in test [4] was -0.318 (inactive). In test [5], the NADPH fluorescence slope was -5e-05 (inactive). The slope in test [9] was 0.00502 (inactive). Further, in test [10], the outcome was inactive. In addition, the inhibition in [8] is 62.5% (active).

Regarding `CCOc1ccccc1N1CCN(S(=O)(=O)c2cccc3nsnc23)CC1`, in test [1], the cell count came to 453. Further, the inhibition in [1] was 3.9% (inactive); in [3] it was -6.6% (inactive); in test [7], 22.8% (inactive); in [8] it was 18.5% (inactive). The inhibition of aggregation in test [2] was -10.4% (inactive). For the same compound, the nuclei count in [2] stood at 94%; in test [3], 106%. Also, the fluorescence slope was -0.472 (inactive) in [4] and 0.00356 (inactive) in test [6]. For the same compound, the NADPH fluorescence slope in test [5] was 2.9e-06 (inactive).

For `CCCCNS(=O)(=O)c1ccc(OC)c2ncccc12`, the cell count in test [1] stood at 568. The inhibition in test [1] was 4.1% (inactive); in [3] it was -1.9% (inactive); in [7] it was -12.5% (inactive); in test [8], -11.5% (inactive). Besides, the inhibition of aggregation in test [2] is 16.3% (inactive). Besides, the results for the nuclei count in test [2] and in test [3] were 115% and 93%, respectively. For the same compound, the fluorescence slope was -0.337 (inactive) in test [4] and 0.00627 (inactive) in [6]. Besides, the NADPH fluorescence slope in [5] is -4.1e-05 (inactive).

(Values after PubChem BioAssay.)
